Results as given in ChEMBL document CHEMBL1153357, “Rational design and synthesis of potent and long-lasting glutamic acid-based dipeptidyl peptidase IV inhibitors” (Bioorg Med Chem Lett, 2009).
The source made the active and inactive calls. No cut-off for these calls is given here.

Assays:
Dipeptidyl peptidase 4 = Dipeptidyl peptidase 4 (Homo sapiens, UniProt P27487)
Dipeptidyl peptidase 8 = Dipeptidyl peptidase 8 (Homo sapiens, UniProt Q6V1X1); test: Inhibition of DPP8
Dipeptidyl peptidase 2 = Dipeptidyl peptidase 2 (Homo sapiens, UniProt Q9UHL4); test: Inhibition of DPP2
[1] = Inhibition of FAP
In short: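 Enzyme inhibition IC50 is reported as the mean of at least three experiments, with standard deviations of ±40%.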

[2] = Stability to the compound assessed as half life in phosphate buffer at pH 7.4; type: physicochemical
Mus musculus = test: Reduction in glucose excursion in C57BL/6 mouse at 3 mg/kg, po measured up to 120 mins by oral glucose tolerance test; type: functional, organism-based; set-up: dose 3 mg/kg
In short: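 C57BL/6j mice (n = 6) received the compound orally at 3 mpk, with water as the control, 30 min before a glucose load of 3 g/kg.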

Rattus norvegicus [3] = test: Inhibition of plasma DPP4 in Wistar rat at 3 mg/kg, po measured 30 mins to 4 hrs; conditions: read-out: INH
Rattus norvegicus [4] = test: Inhibition of plasma DPP4 in Wistar rat at 3 mg/kg, po measured after 8 hrs; conditions: read-out: INH

Sequence of Dipeptidyl peptidase 4 (P27487 whole entry): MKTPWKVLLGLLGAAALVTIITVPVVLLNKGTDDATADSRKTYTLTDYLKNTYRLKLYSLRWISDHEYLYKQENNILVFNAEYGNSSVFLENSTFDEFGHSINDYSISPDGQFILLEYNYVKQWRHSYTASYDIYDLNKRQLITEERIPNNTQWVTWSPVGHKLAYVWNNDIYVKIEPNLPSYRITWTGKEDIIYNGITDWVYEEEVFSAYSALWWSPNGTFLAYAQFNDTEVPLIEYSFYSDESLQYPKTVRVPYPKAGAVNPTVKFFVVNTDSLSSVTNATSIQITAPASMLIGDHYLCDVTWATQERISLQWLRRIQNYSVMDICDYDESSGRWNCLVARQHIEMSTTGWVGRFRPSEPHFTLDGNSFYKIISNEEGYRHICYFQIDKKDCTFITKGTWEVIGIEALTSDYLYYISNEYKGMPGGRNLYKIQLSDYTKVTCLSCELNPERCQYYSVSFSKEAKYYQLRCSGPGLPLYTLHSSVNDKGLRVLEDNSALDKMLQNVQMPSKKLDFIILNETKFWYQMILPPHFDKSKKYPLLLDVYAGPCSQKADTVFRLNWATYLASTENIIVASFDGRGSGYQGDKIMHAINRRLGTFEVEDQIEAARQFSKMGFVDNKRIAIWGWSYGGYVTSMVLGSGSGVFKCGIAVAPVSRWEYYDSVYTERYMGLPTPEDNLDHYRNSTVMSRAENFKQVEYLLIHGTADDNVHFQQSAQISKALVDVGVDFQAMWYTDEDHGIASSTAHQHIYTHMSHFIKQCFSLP
Sequence of Dipeptidyl peptidase 8 (Q6V1X1 whole entry): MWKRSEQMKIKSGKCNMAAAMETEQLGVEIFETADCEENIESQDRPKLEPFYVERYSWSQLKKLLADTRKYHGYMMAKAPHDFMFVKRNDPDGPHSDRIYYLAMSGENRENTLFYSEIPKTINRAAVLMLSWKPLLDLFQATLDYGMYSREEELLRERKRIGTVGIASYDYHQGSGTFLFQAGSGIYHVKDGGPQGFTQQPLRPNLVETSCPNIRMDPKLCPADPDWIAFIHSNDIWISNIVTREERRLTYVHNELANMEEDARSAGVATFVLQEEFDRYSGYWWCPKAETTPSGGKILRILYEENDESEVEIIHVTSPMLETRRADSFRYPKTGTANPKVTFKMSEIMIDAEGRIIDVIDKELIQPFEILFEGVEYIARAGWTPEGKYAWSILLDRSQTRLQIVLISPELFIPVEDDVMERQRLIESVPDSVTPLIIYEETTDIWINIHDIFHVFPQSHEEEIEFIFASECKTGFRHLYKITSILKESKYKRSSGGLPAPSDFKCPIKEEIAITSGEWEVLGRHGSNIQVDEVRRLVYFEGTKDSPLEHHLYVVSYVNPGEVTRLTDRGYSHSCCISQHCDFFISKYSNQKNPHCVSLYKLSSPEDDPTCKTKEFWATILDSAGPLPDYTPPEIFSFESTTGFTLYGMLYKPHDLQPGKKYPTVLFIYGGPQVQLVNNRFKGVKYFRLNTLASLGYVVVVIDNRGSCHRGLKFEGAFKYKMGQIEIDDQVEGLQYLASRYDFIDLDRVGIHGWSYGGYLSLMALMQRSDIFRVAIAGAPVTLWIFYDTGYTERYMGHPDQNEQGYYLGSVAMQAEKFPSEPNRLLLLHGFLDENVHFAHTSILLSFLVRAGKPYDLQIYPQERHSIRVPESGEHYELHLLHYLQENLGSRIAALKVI

N[C@@H](CCC(=O)N1Cc2ccccc2C1)C(=O)N1CCSC1
IC50 (Dipeptidyl peptidase 4): 1.6 µM
IC50 (Dipeptidyl peptidase 8): > 20 µM
IC50 (Dipeptidyl peptidase 2): > 20 µM
IC50 [1]: 12 µM

N#C[C@@H]1CCCN1C(=O)[C@@H](N)CCC(=O)Nc1ccccc1
IC50 (Dipeptidyl peptidase 4): 0.037 µM

COC[C@H]1CCCN1C(=O)CC[C@H](N)C(=O)N1CCC[C@H]1C#N
IC50 (Dipeptidyl peptidase 4): 0.022 µM
IC50 (Dipeptidyl peptidase 2): > 20 µM
IC50 [1]: 21 µM

COC[C@@H]1CCCN1C(=O)CC(C)(C)[C@H](N)C(=O)N1CCC[C@H]1C#N.O=C(O)C(F)(F)F
IC50 (Dipeptidyl peptidase 2): > 20 µM
IC50 [1]: > 20 µM
half-life [2]: > 168 h
Activity (Mus musculus): Active
inhibition in vivo at 3 mg/kg (Rattus norvegicus [3]): > 80%
inhibition in vivo at 3 mg/kg (Rattus norvegicus [4]): > 60%

CC(C)(CC(=O)N1Cc2ccccc2C1)[C@H](N)C(=O)N1CCC[C@H]1C#N
IC50 (Dipeptidyl peptidase 4): 0.012 µM
IC50 (Dipeptidyl peptidase 2): > 20 µM
IC50 [1]: > 20 µM

N#C[C@@H]1CCCN1C(=O)[C@@H](N)CCC(=O)N1CCOCC1
IC50 (Dipeptidyl peptidase 4): 0.017 µM
IC50 (Dipeptidyl peptidase 2): > 20 µM
IC50 [1]: > 20 µM

N#C[C@@H]1CCCN1C(=O)[C@@H](N)CCC(=O)NC1CCCC1
IC50 (Dipeptidyl peptidase 4): 0.011 µM
IC50 (Dipeptidyl peptidase 2): > 20 µM
IC50 [1]: > 20 µM

N#C[C@@H]1CCCN1C(=O)[C@@H](N)CCC(=O)N1CCCC1
IC50 (Dipeptidyl peptidase 4): 0.007 µM
IC50 (Dipeptidyl peptidase 2): > 20 µM
IC50 [1]: 11 µM

N#C[C@@H]1CCCN1C(=O)[C@@H](N)CCC(=O)N1CCc2nc(-c3ccc(F)cc3)sc2C1
IC50 [1]: 2.3 µM

N#C[C@@H]1CCCN1C(=O)[C@@H](N)CCC(=O)N1Cc2ccccc2C1
IC50 [1]: 1.2 µM

N#C[C@@H]1CCCN1C(=O)[C@@H](N)CCC(=O)N1CCN(C(=O)C(F)(F)F)CC1
IC50 (Dipeptidyl peptidase 4): 0.008 µM
IC50 (Dipeptidyl peptidase 2): > 20 µM
IC50 [1]: 19 µM

N#C[C@@H]1CCCN1C(=O)[C@@H](N)CCC(=O)N1CCSC1
IC50 (Dipeptidyl peptidase 4): 0.01 µM
IC50 (Dipeptidyl peptidase 2): > 20 µM
IC50 [1]: 8.3 µM

CCOC(=O)N1CCN(C(=O)CC[C@H](N)C(=O)N2CCC[C@H]2C#N)CC1
IC50 (Dipeptidyl peptidase 4): 0.031 µM
IC50 (Dipeptidyl peptidase 2): > 20 µM
IC50 [1]: 3.1 µM

COC[C@@H]1CCCN1C(=O)CC[C@H](N)C(=O)N1CCC[C@H]1C#N
IC50 (Dipeptidyl peptidase 4): 0.007 µM
IC50 (Dipeptidyl peptidase 2): > 20 µM
IC50 [1]: 20 µM

N#C[C@@H]1CCCN1C(=O)[C@@H](N)CCC(=O)N1CCn2cc(C(F)(F)F)nc2C1
IC50 [1]: 14 µM

N#C[C@@H]1CCCN1C(=O)[C@@H](N)CCC(=O)N1CCn2c(nnc2C(F)(F)F)C1
IC50 [1]: > 20 µM

N#C[C@@H]1CCCN1C(=O)[C@@H](N)CCC(=O)N1CCCCC1
IC50 (Dipeptidyl peptidase 4): 0.015 µM
IC50 (Dipeptidyl peptidase 2): > 20 µM
IC50 [1]: > 20 µM

CC[C@H](CC(=O)N1CCn2c(nnc2C(F)(F)F)C1)[C@H](N)C(=O)N1CCC[C@H]1C#N
IC50 (Dipeptidyl peptidase 4): 0.031 µM
IC50 (Dipeptidyl peptidase 2): > 20 µM
IC50 [1]: > 20 µM

N#C[C@@H]1CCCN1C(=O)[C@@H](N)CCC(=O)N1CCn2cnnc2C1
IC50 (Dipeptidyl peptidase 4): 0.007 µM
IC50 (Dipeptidyl peptidase 2): > 20 µM
IC50 [1]: > 20 µM

N#C[C@@H]1CCCN1C(=O)[C@@H](N)CCC(=O)N1CCc2ccccc2C1
IC50 [1]: 8.8 µM

C[C@@H]1CCCN1C(=O)CC(C)(C)[C@H](N)C(=O)N1CCC[C@H]1C#N
IC50 (Dipeptidyl peptidase 4): 0.013 µM
IC50 (Dipeptidyl peptidase 2): > 20 µM
IC50 [1]: > 20 µM

N#C[C@@H]1CCCN1C(=O)[C@@H](N)CC(=O)N1Cc2ccccc2C1
IC50 (Dipeptidyl peptidase 2): > 20 µM
IC50 [1]: > 20 µM

N#C[C@@H]1CCCN1C(=O)CNC12CC3CC(CC(O)(C3)C1)C2 [VILDAGLIPTIN]
IC50 [1]: > 20 µM
Activity (Mus musculus): Active
inhibition in vivo at 3 mg/kg (Rattus norvegicus [3]): > 80%
inhibition in vivo at 3 mg/kg (Rattus norvegicus [4]): > 60%

N#CC1CCCN1C(=O)[C@@H](N)CCC(=O)N1Cc2ccccc2C1 (single isomer, unassigned)
IC50 [1]: 1.2 µM

CC(C)(CC(=O)N1CCc2ccsc2C1)[C@H](N)C(=O)N1CCC[C@H]1C#N
IC50 (Dipeptidyl peptidase 4): 0.025 µM
IC50 (Dipeptidyl peptidase 2): > 20 µM
IC50 [1]: > 20 µM

COc1cc2c(cc1OC)C(C(C)C)N(C(=O)CC[C@H](N)C(=O)N1CCC[C@H]1C#N)CC2 (some centres undefined)
IC50 [1]: 6.1 µM

N[C@@H](CC(=O)N1CCn2c(nnc2C(F)(F)F)C1)Cc1cc(F)c(F)cc1F [SITAGLIPTIN]
IC50 [1]: > 20 µM

N#C[C@@H]1CCCN1C(=O)[C@@H](N)CCC(=O)N1CCN(c2ccncc2)CC1
IC50 [1]: 0.47 µM

N#C[C@@H]1CCCN1C(=O)[C@@H](N)CCC(=O)N1CCc2ccsc2C1
IC50 [1]: 7.5 µM

CC(C)(CC(=O)N1CCc2ccccc2C1)[C@H](N)C(=O)N1CCC[C@H]1C#N
IC50 (Dipeptidyl peptidase 4): 0.016 µM
IC50 (Dipeptidyl peptidase 2): > 20 µM
IC50 [1]: > 20 µM

CC(C)(CC(=O)N1CCn2c(nnc2C(F)(F)F)C1)[C@H](N)C(=O)N1CCC[C@H]1C#N
IC50 (Dipeptidyl peptidase 4): 0.012 µM
IC50 (Dipeptidyl peptidase 2): > 20 µM
IC50 [1]: > 20 µM

CC(C)(CC(=O)N1CCn2nc(C(F)(F)F)nc2C1)[C@H](N)C(=O)N1CCC[C@H]1C#N
IC50 (Dipeptidyl peptidase 4): 0.031 µM
IC50 (Dipeptidyl peptidase 2): > 20 µM
IC50 [1]: > 20 µM

C[C@H](CC(=O)N1CCn2c(nnc2C(F)(F)F)C1)[C@H](N)C(=O)N1CCC[C@H]1C#N
IC50 (Dipeptidyl peptidase 2): > 20 µM
IC50 [1]: 7.1 µM

N#C[C@@H]1CCCN1C(=O)[C@@H](N)CCC(=O)N1CCn2nc(C(F)(F)F)nc2C1
IC50 (Dipeptidyl peptidase 4): 0.009 µM
IC50 (Dipeptidyl peptidase 2): > 20 µM
IC50 [1]: > 20 µM

N#C[C@@H]1CCCN1C(=O)[C@@H](N)CCCC(=O)N1Cc2ccccc2C1
IC50 [1]: 0.054 µM
